# Data: ChEMBL document CHEMBL4513216, “Probing the Open Global Health Chemical Diversity Library for Multistage-Active Starting Points for Next-Generation Antimalarials” (ACS Infect Dis, 2020)
# Assay: Toxicity liver stage against HepG2, at 10uM
# Assay type: cell-based
# Design: test concentration 10 uM, cell line HepG2-A16-CD81EGFP
# Conditions: human, HepG2-A16-CD81EGFP cells; read-out: INHIBITION
# How it was run: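 Uninfected HepG2-A16-CD81EGFP cells, 3 × 10^3 per well, 1536-well, plated on prespotted compound at 10 μM final, parasite-free screening media added to match infected plates; puromycin 10 μM positive, DMSO 0.5% negative; run in parallel with 48 h PbLuc assay at 37 °C, 5% CO2; viability by CellTiter-Glo luminescence, normalized to controls.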
row,Structure (SMILES),cytotoxicity at 10 µM [%]
1,O=C(Nc1ccc(F)c(Br)c1)N1CCCC1,2.32
2,O=C(NC[C@H]1OC[C@@H](NC2COC2)[C@@H]1O)Nc1ccccc1,4.43
3,CC[C@H]1CN(C(=O)c2cccnc2)CC[C@H]1CC(=O)NC1CC1,4.18
4,COC(=O)[C@@H]1CN(C(=O)NC(C)C)CCN1S(=O)(=O)c1ccccc1,2.17
5,CSc1ccc(C(=O)N2CC(=O)N(CC3CC3)CC(O)C2)cc1 (stereo unspecified),0.174
6,COc1ccc2c(ccn2CCC(=O)Nc2ccc(C(N)=O)cc2)c1,6.1
7,Cc1cc(N2CCOCC2)nc(N(C)CCO)c1C#N,2.17
8,COc1cn(CC(=O)N2CCC(c3ccccc3)CC2)c(C)cc1=O,1.11
9,O=C(NC1CCN(c2ccc(-c3ccccc3F)nn2)C1)c1ccc[nH]1 (stereo unspecified),7.4
10,Cc1csc(C(=O)N2CCC(S(C)(=O)=O)C2)c1 (stereo unspecified),-5.21
11,CC(C)NC(=O)N1CCOC2(CNC2)C1,-0.479
12,Cc1ccc(CN2CC3(CCN(S(=O)(=O)c4ccccc4)C3)C2)o1,-2.3
13,O=C([C@H]1CCCO1)N1CCC2(CCCN(CCOc3ccccc3)C2)C1 (stereo partly specified),-3.25
14,COCCC(=O)N1CC2(CCN(c3ccccc3)C2)C1,10.3
15,CC(=O)N1CCO[C@@H]2CN(C(=O)c3ccccc3)CC[C@@H]2C1,5.29
16,O=C(CO)N1CCCn2nnc(Cn3cccn3)c2C1,6.59
17,COc1ccc2c(ccn2CCC(=O)/N=c2\[nH]nc(C3CCCO3)s2)c1 (stereo unspecified),-8.07
18,O=C(NCCC1=CCCCC1)C1CCN(c2ccc3nncn3n2)CC1,-2.96
19,CCCc1nc(N2CCC(C)CC2)c2c(n1)c(C)nn2CC,1.64
20,CS(=O)(=O)N1CCCC(c2cccc(-c3ccccc3F)n2)C1 (stereo unspecified),-3.81
21,CC(=O)N1CC(c2ccnc(Nc3nccs3)n2)C1,3.23
22,CC(=O)N1CCOCC(Cc2ccc3c(ccn3C(C)=O)c2)C1 (stereo unspecified),1.64
23,CC(=O)N1C[C@H](c2cc(O)nc(C)n2)[C@@H](c2ccccc2F)C1,1.65

row,Structure (SMILES),cytotoxicity at 10 µM [%]
1,Oc1nc(C2CC2)nc2c1nnn2C1CCN(Cc2ccoc2)CC1,6.01
2,Cn1cnc2ccc(NC(=O)CC3CCN(C4CCCCC4)CC3)cc21,25.9
3,CCn1cc(C(=O)N(C)[C@@H]2CC[C@@H](N3CCCC3)[C@@H]2O)c(C)n1,5.92
4,Cc1nc(C)n(CC(=O)N2CCCC(c3cc4ccccc4cn3)C2)n1 (stereo unspecified),-22.1
5,Cc1cc(C)nc(N2CCC(CNC(=O)c3ccccn3)CC2)n1,-18.9
6,CCc1nnc(Nc2cccc(C3CCN(C)CC3)n2)s1,-28.6
7,O=C(c1ccncc1)N1CCCC(c2ncncc2-c2ccncc2)C1 (stereo unspecified),-17.2
8,CNc1cc(N2CCC(O)(CNC(=O)c3ccc(C)nc3)C2)ncn1 (stereo unspecified),-25.3
9,CC(C)CN1CCC(C(=O)NCCNC(=O)c2ccccc2)CC1,1.22
10,CCc1cccc(CC(=O)NC2CCN(C(=O)NC(C)(C)C)CC2)c1,-4.73
11,Cc1ccc(S(N)(=O)=O)cc1C(=O)NC1CCCC1,1.86
12,CCc1nnc(SCC(=O)Nc2cc(C(C)(C)C)nn2C)[nH]1,7.28
13,O=C1COc2cc(S(=O)(=O)NCCC3=CCCCC3)c(Br)cc2N1,15.7
14,O=C(CCNc1ncccn1)NCCc1ccc(Cl)s1,-3.91
15,O=C(NC1CCCCNC1=O)c1cc2ccccc2[nH]c1=O (stereo unspecified),-6.08
16,CCN(Cc1ccco1)C(=O)NCc1nnc2n1CCCCC2,-4.73
17,CC1CCN(CCNC(=O)C2CCN(C(=O)C(C)(C)C)CC2)CC1,6.81
18,CCOC(C)C(=O)N1CCN(S(C)(=O)=O)CC1 (stereo unspecified),-5.35
19,O=C(NS(=O)(=O)c1c(Cl)cccc1Cl)c1cccc2c1OCCO2,0.582
20,Cc1cnn(CCNCC(O)c2ccc(S(C)(=O)=O)cc2)c1 (stereo unspecified),1.1
21,O=C(Nc1nncs1)c1ccc(-n2cnnn2)cc1,5.25
22,N#Cc1cccc(Cl)c1NCCCc1nc(=O)[nH][nH]1,24.2
23,O=C(Cc1cnn(-c2ccccc2)n1)NC(C1CC1)C1CC1,-9.66

row,Structure (SMILES),cytotoxicity at 10 µM [%]
1,Cc1cccc(N2N=C(C(=O)NC(C)CCc3ccco3)CCC2=O)c1 (stereo unspecified),-10.1
2,CC(C)CCN(C(=O)c1cccc(NC(N)=O)c1)C1CC1,-6.46
3,CC(SCCS(C)(=O)=O)c1nc(Cc2ccc(F)cc2)no1 (stereo unspecified),4.6
4,CCOC(=O)C(CO)NC(=O)CCc1cccc(OC2CCCC2)c1 (stereo unspecified),-7.08
5,COCCC(Cc1cccc(Br)c1)C(=O)NCC(N)=O (stereo unspecified),9.74
6,CC(C)N(Cc1ccccn1)C(=O)CN(C)C(=O)c1cccs1,2.31
7,CC(C)c1nc(C2CCCN2CCOCC2CC2)no1 (stereo unspecified),1.8
8,Cc1csc(N2CCCN(Cc3ccn(C)c(=O)c3)CC2)n1,12.8
9,CSC(CNS(C)(=O)=O)c1cccc(Cl)c1 (stereo unspecified),6.27
10,O=S(=O)(C1CC1)N1CCc2c(CN3CCOCC3)cncc2C1,-0.514
11,c1cnc(N2CCc3onc(CN4CCOCC4)c3C2)cn1,14.1
12,CC(=O)N1CCC2(CC1)CN(C(C)C)c1ccc(F)cc12,-110
13,Cc1nc(CN2CCCCC2CCc2ccc(O)cc2)co1 (stereo unspecified),2.72
14,CCN(CC)C(=O)C1CCC(=O)N(CCc2cccc(F)c2)C1 (stereo unspecified),-4.92
15,CC(C)c1nccc(C2CC(=O)Nc3n[nH]c(C4CCC4)c32)n1 (stereo unspecified),-14.6
16,Cc1ccccc1N1CCN(C(=O)c2cnn(C(C)C)c2)C(C)C1 (stereo unspecified),1.48
17,COc1ccc(CN2C[C@@H](CN(C)CCO)[C@@H](CO)C2)cc1Cl,-5.88
18,Cc1cc(CNC(=O)c2ccc(C(C)N3CCCCC3)o2)[nH]n1 (stereo unspecified),-12.6
19,Cc1nccn1CCC1CCN(C2CCC3(CCNCC3)CC2)CC1,-1.43
20,CN(Cc1nc(CC2CC2)no1)CC1Cc2ccccc2O1 (stereo unspecified),-2.53
21,COCC1CCCCN1Cc1nc(-c2ccoc2)oc1C (stereo unspecified),1.93
22,COCc1cc(NCc2ccccc2OC)ncn1,7.69
23,Cc1cc2[nH]c(=O)oc2cc1S(=O)(=O)N1CCC(N2CCCC2=O)CC1,1.54

row,Structure (SMILES),cytotoxicity at 10 µM [%]
1,COc1cccc(C(=O)N(C)C(C)c2c(C)n[nH]c2C)c1OC (stereo unspecified),-2.8
2,CC(C)c1nc(CN(C)C(=O)CCNC(=O)c2ccccc2F)no1,4.66
3,CCn1ncnc1C(C)NC(=O)COc1ccc(Cl)cc1Cl (stereo unspecified),2.8
4,CCC(C(=O)NCc1ccccn1)N(c1cccc(C)c1)S(C)(=O)=O (stereo unspecified),0.383
5,CCn1cc(S(=O)(=O)N(C)Cc2c(Br)cnn2CC)c(C)n1,3.3
6,Cc1nc(-c2ccc(C(=O)O)cc2)cc(C2CCN(C(C)C)C2)n1 (stereo unspecified),6.62
7,CCc1nccn1C1CCCN(C(=O)c2ccc(OC)c(OC)c2)C1 (stereo unspecified),-20.6
8,Cc1cnn(C2CCCN(C(=O)c3ccc(O)nc3)C2)c1 (stereo unspecified),-2.78
9,CC(C)OCCCNC(=O)CN1C=Nc2ccccc2S1(=O)=O,-5.44
10,Cc1cnn(CC2CCCN2C(=O)c2c(C)noc2C)c1 (stereo unspecified),-6.02
11,Cc1nnc(NC(=O)CN(C)C2CCCN(c3cccnn3)C2)s1 (stereo unspecified),-5.64
12,CC(C)c1nnc2n1CCN(C(=O)CN(C)Cc1ccccc1)C2,-5.17
13,COc1cccc(CNCc2c(C(C)C)nn(C)c2N(C)C)c1,-7.36
14,Cc1cc(C)n(CC2CN(Cc3ccccn3)CCO2)n1 (stereo unspecified),-3.89
15,Cc1ccc(C(=O)NCc2cccnc2N(C)C)o1,-6.86
16,Cc1cscc1C(=O)N1CCCC1CC(=O)c1cnn(C)c1 (stereo unspecified),-3.4
17,CN(Cc1cc(-c2ccccc2)no1)C1CCCN(c2cccnn2)C1 (stereo unspecified),-10.2
18,COCC(=O)N1CCN(Cc2coc(-c3cccc(F)c3)n2)CC1,-7.16
19,Cn1cc(C2CCCN2C(=O)c2ccc(Br)o2)cn1 (stereo unspecified),-3.32
20,Cc1cc(C)n(C2CCCN(C(=O)COCC(F)(F)F)C2)n1 (stereo unspecified),-4.3
21,CC(=O)N(Cc1ncc(C)o1)C1CCN(CCCc2cnn(C)c2)C1 (stereo unspecified),8.11
22,CN(C)CC1CN(c2ncnc3[nH]ccc23)CCO1 (stereo unspecified),0.89
23,Cc1nn(C)c(C)c1C1CCCN1Cc1nc(C)c2ccccc2n1 (stereo unspecified),-3.9

row,Structure (SMILES),cytotoxicity at 10 µM [%]
1,O=C(CC1CCCCC1)N1CCN(C(=O)NCc2ccccn2)CC1,-4.02
2,Cc1cc(C)n(CC2CCCCN2Cc2cscn2)n1 (stereo unspecified),1.78
3,Cc1nc2cc(-c3nccn3C)nn2c(N2CCC(O)CC2)c1C,-3.31
4,CN(C)C(=O)N1Cc2ccccc2C2(CCNCC2)C1,1.26
5,N#Cc1ccc(N2CCC3(CCCN(c4ccccn4)C3)C2)nc1 (stereo unspecified),15.6
6,Fc1cccnc1N1CCOCC2(CCCN(c3nncs3)C2)C1 (stereo unspecified),3.44
7,COc1ncccc1CN1C[C@@H]2COC[C@]2(COCC2CC2)C1,5.37
8,Cc1cnc2n1CCN(C)C21CCN(CC2CC2)CC1,7.34
9,CCN1CCC2(CC1)CC(NC(=O)N(C)C)c1cc(C)ccc12 (stereo unspecified),-13.1
10,O=C(c1ccco1)N1CCN2C[C@H](OCc3cccnc3)C[C@H]2C1,-77
11,O=C1NC2(CCN(Cc3ccsc3)CC2)CC1c1ccncc1 (stereo unspecified),4.93
12,CN(C)[C@@H]1CN(C(=O)Cc2ccsc2)[C@@H]2CCCO[C@H]12,3.08
13,O=C1COC2(COCCN(Cc3ccsc3)C2)CN1c1ccoc1 (stereo unspecified),-73.5
14,O=C1[C@@H]2CCN(Cc3ccoc3)C[C@@H]2OCCN1Cc1cccnc1,-0.671
15,CCN1CCOCC2(CCCN(C(=O)c3conc3C)C2)C1 (stereo unspecified),2.82
16,CCOCC(=O)N1CCC2(CC1)COCCN2CCOC,8.37
17,COCCOCC1(CNCc2cccc(OC)c2)C[C@@H](O)[C@@H](O)C1 (stereo partly specified),0.994
18,CN(C)C(=O)N1C[C@H]2CC[C@@H](C1)N(C(=O)c1c(Cl)cccc1Cl)C2,7.2
19,O=C1CCCC2=Nc3nonc3NC(c3ccccc3Cl)C12 (stereo unspecified),18.5
